Where “and” joins values, the source holds several entries; their conditions need not be identical. Equal entries are not always repeated.
Experiments:
[1] = test system: intracellular L. donovani; assay: L. donovani-infected macrophage assay; assay type: cell-based, Leishmania donovani; settings: Leishmania donovani, Macrophage, read-out: IC50 against L. donovani
J774 macrophages = assay: J774 macrophage toxicity assay; assay type: cell-based, mouse; settings: for IC50: Mus musculus, J774, read-out: IC50 against J774 macrophages
HepG2 cells = assay: HepG2 toxicity assay; assay type: cell-based; settings: for IC50: Homo sapiens, HepG2, 72 h, read-out: IC50 against HepG2
[2] = target: recombinant L. donovani CYP51 (Leishmania donovani, UniProt A0A3S7WRS7); assay: Fluorescence-based L. donovani CYP51 inhibition assay; assay type: biochemical
L. donovani CYP51 = L. donovani CYP51 ligand binding spectra; set-up: species or system Leishmania donovani; settings: titration of CYP51; absorbance maximum 431 nm, minimum 412–413 nm
How it was run: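 Purified N-terminally truncated L. donovani CYP51 (CYP51-32c, His-tagged; purity by SDS-PAGE/anti-His Western blot, CO-difference spectra) at 0.5 µM, titrated in 30 mM potassium phosphate pH 7.4 with 0.1 mM EDTA and 20% glycerol. […], and sample-minus-reference difference spectra were recorded.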

recombinant human CYP3A4 = recombinant human CYP3A4 (Homo sapiens, UniProt P08684); assay: Inhibition of recombinant human CYP3A4; assay type: in vitro ADME
[3] = Microsomal stability, human liver microsomes; assay type: in vitro ADME; settings: for remaining at 1 h, 3 μM: human, liver microsomes
[4] = test system: L. donovani-infected female BALB/c mice; assay: Murine visceral leishmaniasis model; assay type: in vivo; settings: for Reduction in liver parasitemia: three days after final dose
How it was run: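 Female BALB/c mice infected with L. donovani; groups of four. Dosing by oral gavage for 5 consecutive days, starting one week post-infection. Test compound was given at 75 or 37.5 mg/kg/day in 50% PEG400/50% water. Reference drug miltefosine was given at 10 mg/kg/day in water. The vehicle control group received PEG-400. Liver parasitemia was determined three days after the final dose, reported as percent reduction (mean ± S.E.M.).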

[5] = Microsomal stability, mouse liver microsomes; assay type: in vitro ADME; settings: mouse, liver microsomes

recombinant human CYP3A4, sequence (P08684 whole entry): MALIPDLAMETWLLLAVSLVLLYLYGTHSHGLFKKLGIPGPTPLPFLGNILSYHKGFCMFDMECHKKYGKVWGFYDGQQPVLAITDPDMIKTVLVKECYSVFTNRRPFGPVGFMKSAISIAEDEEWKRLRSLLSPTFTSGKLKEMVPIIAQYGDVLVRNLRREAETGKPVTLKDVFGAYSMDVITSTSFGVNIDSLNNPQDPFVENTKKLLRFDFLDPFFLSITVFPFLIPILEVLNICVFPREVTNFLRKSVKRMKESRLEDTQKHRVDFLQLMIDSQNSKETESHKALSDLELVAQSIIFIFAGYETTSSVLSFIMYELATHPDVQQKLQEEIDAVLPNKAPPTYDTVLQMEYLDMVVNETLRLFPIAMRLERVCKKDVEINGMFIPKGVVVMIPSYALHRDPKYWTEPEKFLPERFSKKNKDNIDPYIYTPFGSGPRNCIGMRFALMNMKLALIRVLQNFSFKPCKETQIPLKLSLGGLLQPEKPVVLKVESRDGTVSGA

Row | IC50 [1] [µM] | IC50 [2] [µM] | remaining at 1 h, 3 μM [3] [%] | Degradation by human liver microsomes (in words) ([3]; over a period of one hour, substrate 3 μM) | remaining at 1 h, 3 μM [5] [%] | SMILES | IC50 (J774 macrophages) [µM] | IC50 (HepG2 cells) [µM] | CYP51 binding spectrum type (L. donovani CYP51) | IC50 (recombinant human CYP3A4) [µM] | Reduction of liver infection ([4]; 10 mg/kg/day × 5 p.o.) [%] | Selectivity index (IC50 vs. mammalian cell line/IC50 vs. L. donovani) (J774 macrophages; J774 macrophages vs. intracellular L. donovani) | Selectivity index (IC50 vs. mammalian cell line/IC50 vs. L. donovani) (HepG2 cells; HepG2 cells vs. intracellular L. donovani) | Reduction in liver parasitemia ([4]; 37.5 mg/kg/day × 5 p.o.) [%] | Reduction in liver parasitemia ([4]; 75 mg/kg/day × 5 p.o., mean ± S.E.M.)
1 | 1 | 0.36 ± 0.03 | 100 | not degraded |  | N=C(Nc1ccc(OCCCCCCCCn2ccnc2)cc1)c1ccccn1 [Compound 9h, N-(4-((8-(1H-imidazol-1-yl)octyl)oxy)phenyl) picolinimidamide] | 11 ± 1 | 12 ± 3 | typical Type II binding spectra | 0.047 ± 0.003 |  |  |  |  | 
2 |  |  |  |  |  | CCCCCCCCCCCCCCCCOP(=O)([O-])OCC[N+](C)(C)C [Miltefosine, miltefosine, reference compound] |  |  |  |  | 95 ± 2 |  |  |  | 
3 | 0.73 ± 0.15 | 0.34 ± 0.01 | > 80 |  | 100 | CCOc1cc(OCCCCCCCCn2ccnc2)ccc1NC(=N)c1ccccn1 [Compound 24b, N-(4-((8-(1H-imidazol-1-yl)octyl)oxy)-2-ethoxyphenyl) picolinimidamide] | 6.8 ± 0.1 | 12 ± 2 |  |  |  |  |  |  | 

Row | SMILES | IC50 [1] [µM] | IC50 [2] [µM] | remaining at 1 h, 3 μM [3] [%] | Degradation by human liver microsomes (in words) ([3]; over a period of one hour, substrate 3 μM) | remaining at 1 h, 3 μM [5] [%] | IC50 (J774 macrophages) [µM] | IC50 (HepG2 cells) [µM] | CYP51 binding spectrum type (L. donovani CYP51) | IC50 (recombinant human CYP3A4) [µM] | Reduction of liver infection ([4]; 10 mg/kg/day × 5 p.o.) [%] | Selectivity index (IC50 vs. mammalian cell line/IC50 vs. L. donovani) (J774 macrophages; J774 macrophages vs. intracellular L. donovani) | Selectivity index (IC50 vs. mammalian cell line/IC50 vs. L. donovani) (HepG2 cells; HepG2 cells vs. intracellular L. donovani) | Reduction in liver parasitemia ([4]; 37.5 mg/kg/day × 5 p.o.) [%] | Reduction in liver parasitemia ([4]; 75 mg/kg/day × 5 p.o., mean ± S.E.M.)
4 | CC(C)Oc1cc(OCCCCCCCCn2ccnc2)ccc1NC(=N)c1ccccn1 [Compound 24c, N-(4-((8-(1H-imidazol-1-yl)octyl)oxy)-2-isopropoxyphenyl) picolinimidamide] | 0.53 ± 0.05 | 0.33 ± 0.01 |  |  |  | 6.8 ± 0.2 | 12 ± 2 | typical Type II binding spectra | 0.08 ± 0.009 |  | 13 | 23 | 17 ± 5 | 33% and 33 ± 7%

From paper PMC8553517 (ACS infectious diseases, 2021)
